thrombin 1536 – thrombin (human) inhibition; alpha-thrombin, Boc-VPR-AMC fluorogenic substrate cleavage; 0.26% of 220,000 active; P00734; inhibition, % at 5 µM; AID 1046;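 active = inhibition at or above 40%; inactive = inhibition below 40%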;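 also: 0% = enzyme with no compound and 100% = wells without enzyme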
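System – human alpha-thrombin protein · Reagent – Boc-VPR-AMC substrate, 15 µM final · Compound – 5 µM single dose in 0.2% DMSO · Schedule – reaction at room temperature · Technique – AMC fluorescence at 355 nm excitation and 460 nm emission · Read-out basis – % inhibition relative to enzyme controls and enzyme-free blanks · Control set – no-compound enzyme wells and no-enzyme blanks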
FXIIa inh – factor XIIa (human) inhibition. 0.3% of 220,000 active. inhibition, % at 5 µM. purified FXIIa, Boc-QGR-AMC fluorogenic substrate, 2 h; in the data active = inhibition above about 40%;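 also: 0% = enzyme with no compound and 100% = blank without enzyme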
Target sequence (P00748 20-372 limits assumed): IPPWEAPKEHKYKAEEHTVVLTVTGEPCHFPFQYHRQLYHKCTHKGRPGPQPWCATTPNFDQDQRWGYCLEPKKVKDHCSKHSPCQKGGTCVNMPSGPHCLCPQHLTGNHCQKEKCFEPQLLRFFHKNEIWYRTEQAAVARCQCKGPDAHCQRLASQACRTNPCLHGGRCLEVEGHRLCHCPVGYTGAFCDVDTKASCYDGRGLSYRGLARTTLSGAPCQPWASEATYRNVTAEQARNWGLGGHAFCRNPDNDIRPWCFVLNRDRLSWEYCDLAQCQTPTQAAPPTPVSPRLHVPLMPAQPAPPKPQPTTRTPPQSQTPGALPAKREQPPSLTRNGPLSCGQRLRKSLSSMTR
Target sequence (P00748 373-615 limits assumed): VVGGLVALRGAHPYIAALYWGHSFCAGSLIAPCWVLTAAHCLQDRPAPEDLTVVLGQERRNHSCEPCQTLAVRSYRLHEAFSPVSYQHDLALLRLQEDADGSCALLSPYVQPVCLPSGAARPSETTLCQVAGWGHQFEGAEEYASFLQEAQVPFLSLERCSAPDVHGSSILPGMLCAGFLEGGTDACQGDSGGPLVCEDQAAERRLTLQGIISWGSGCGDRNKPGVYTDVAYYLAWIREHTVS
AHR activator – activates the human aryl hydrocarbon receptor; P35869; AHR-responsive luciferase reporter cells, luminescence; activation, % at 5 µM; 2.5% of 320,000 active; AID 2796; in the data active = activation above about 47%;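 also: 0% = vehicle wells and 100% = reference agonist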
FXIa inh – blocks human coagulation factor XIa protease activity | P03951 | 0.14% of 220,000 active | purified FXIa, Boc-Glu-Ala-Arg-AMC fluorogenic substrate | inhibition, % at 5 µM;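 active = inhibition of at least 40%; inactive = inhibition below 40%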;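 also: fluorescence of freed AMC excited at 355 nm; 0% = enzyme without compound and 100% = no enzyme blank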
KLK5 inh – blocks human kallikrein 5 protease activity. 0.59% of 210,000 active. recombinant hK5, fluorogenic AMC substrate cleavage. inhibition, % at 5 µM;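 active = inhibition of 40% or more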;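 also: 0% = enzyme controls without compound and 100% = no-enzyme blanks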
STAT3 act – activators of IL-6 induced STAT3 signaling. U3A cells, IL-6 STAT3-luciferase reporter, luminescence; 100% = signal with IL-6 EC80 alone. activation (% of control), % at 5.6 µM. 0.91% of 190,000 active. AID 871;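 active = activation above the screen-wide mean of compound activation plus 3 SD, cut at about 130% in these data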;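 also: 0% = background luminescence of wells with medium and substrate only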
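Detection: reporter luminescence signal / Assay system: STAT1-lacking human U3A cells, STAT3 luciferase reporter / Incubation: compound pre-incubation 1 h before IL-6, then 6 h stimulation at 37 °C / Control set: IL-6-only high control / Read-out: % activation relative to IL-6 control / Probe or stimulus: Interleukin-6, 33 ng/mL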
AHR act confirm – human AHR activation, confirmation; AID 2845; shares compounds with AHR activator; activation, % at 9 µM; human cells, AHR-responsive luciferase reporter, luminescence; 87% of 2,300 active; in the data active = activation above about 49%;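 also: HepG2 hepatoma cells carrying a DRE-driven firefly luciferase reporter; 0% = vehicle wells and 100% = reference agonist wells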
PXR act counter – PXR activation, counter-screen for AHR activators; shares compounds with AHR activator; cell-based PXR reporter, luciferase luminescence; activation, % at 11.6 µM; 88% of 2,300 active; in the data active = activation above about 11%;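 also: human hepatoma DPX-2 cells expressing full-length human PXR; 0% = DMSO and 100% = reference agonist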
Starred values were filed as active, the others as inactive; . = no result shown. The list is not random: actives were taken first. Their share in the collection is about 3.5%.

SMILES | thrombin 1536 | FXIIa inh | AHR activator | FXIa inh | KLK5 inh | STAT3 act | AHR act confirm | PXR act counter
COCC(=O)Nc1nnc(-c2ccc(C(C)(C)C)cc2)s1 | -3 | 8 | 86* | 0 | 4 | 91 | 99* | 30*
O=C(Nc1nc2c(s1)CCc1ccccc1-2)c1cccs1 | -2 | 7 | 85* | 8 | -5 | 121 | 158* | 20*
C=C(C)CNC(=S)N/N=C(\C)c1ccc(-n2ccnc2)cc1 | 2 | 13 | 94* | -1 | -17 | 103 | 98* | 36*
CC1=NN(c2ccccc2)C(=O)/C1=C/c1cccs1 | -2 | 26 | 84* | 8 | -12 | 125 | 87* | 37*
COc1ccc(C)cc1N1CC(C(=O)Nc2ccccc2C(=O)NC2CC2)CC1=O (stereo unspecified) | . | . | 1 | . | . | . | . | .
C(=N\Nc1nc2ccccc2[nH]1)/c1ccncc1 | -4 | 11 | 108* | -1 | -1 | 107 | 114* | 11*
O=C(/C=C/c1ccc(F)cc1)N1CCc2ccccc2C1 | . | . | 100* | . | . | . | 136* | 60*
CN(c1ccccc1)S(=O)(=O)c1nnc(NC(=O)C2CCCCC2)s1 | . | . | 0 | . | . | . | . | .
CSCc1c(C(=O)Nc2ccc(N3CCOCC3)cc2)oc2ccccc12 | -5 | 8 | 87* | -3 | -3 | 84 | 95* | 13*
CN1C(=O)C2(OCC(C)([N+](=O)[O-])CO2)c2ccccc21 (stereo unspecified) | . | . | 1 | . | . | . | . | .
O=C(Nc1ccc(Cl)c(Cl)c1)Nc1ccc([N+](=O)[O-])cn1 | 0 | 5 | 91* | -5 | -8 | . | 86* | 8
CCN1CCn2c3c(c4cc(C)ccc42)CCCC31 (stereo unspecified) | 5 | 11 | 81* | 7 | -10 | 96 | 105* | 11*
Cc1cc(NC(=O)c2cc(-c3ccccn3)nc3c(Cl)cccc23)no1 | . | . | 23 | . | . | . | . | .
CN(C(=O)/C=C/c1ccc2c(c1)OCO2)c1ccccc1 | -10 | 8 | 97* | -2 | 1 | 117 | 79* | 114*
COc1cc(-c2nc3ccccn3c2/N=C/c2cc(OC)c(OC)c(OC)c2)ccc1O | . | . | 5 | . | . | 100 | . | .
CCOc1ccc(Nc2nc(N(C)c3ccccc3)nc(N)c2[N+](=O)[O-])cc1 | . | . | 2 | . | . | . | . | .
N#Cc1c(-c2ccccc2)cc2nc3ccccc3n2c1N | -17 | -5 | 85* | 0 | -34 | 101 | 88* | 31*
Cc1cc(-c2ccccc2)nc(N2CCN(c3ccccn3)CC2)n1 | -3 | 5 | 81* | -7 | -5 | 111 | 93* | 19*
COC(=O)Cc1cc(=O)[nH]c(Nc2nc3ccccc3o2)n1 | -2 | 10 | 38 | -11 | -210 | 95 | . | .
O=C(NC1CCCCC1)N1CCCC(c2nc(-c3cccs3)no2)C1 (stereo unspecified) | 3 | 9 | -1 | 3 | 0 | 97 | . | .
C#CCn1c(O)c(N=NC(=O)CNC(=O)c2cccnc2)c2ccccc21 | . | . | 92* | . | . | . | 106* | 25*
c1ccc(Nc2nc(-c3cccnc3)cs2)nc1 | 4 | 17 | 166* | 3 | -6 | 88 | 74* | 41*
COC(=O)C(Cc1c[nH]c2ccccc12)NC(=O)c1cc(-c2ccc(OC)c(OC)c2)oc1C (stereo unspecified) | -7 | -2 | 12 | -7 | 0 | 105 | . | .
Cc1cc(C)n(S(=O)(=O)c2ccc3oc(=O)ccc3c2)n1 | . | . | 1 | . | . | . | . | .
Cc1cccc(NC(=O)c2cc(=O)[nH]c3ccccc23)c1 | . | . | 89* | . | . | . | 90* | 11*
SMILES | thrombin 1536 | FXIIa inh | AHR activator | FXIa inh | KLK5 inh | STAT3 act | AHR act confirm | PXR act counter
Cc1nc(/N=C\N(C)C)sc1C(=O)Nc1ccccc1 | 25 | 14 | 108* | 11 | 48* | 113 | 130* | 11*
COc1cc(OC)c(-c2nc3cnccc3n2C)cc1OC | 2 | 13 | 4 | 6 | -6 | 101 | . | .
CCc1cccc(C)c1NC(=O)CN1CCN(S(=O)(=O)c2ccc(C(C)(C)C)cc2)CC1 | . | . | 4 | . | . | . | . | .
C=CCn1c(Cc2ccccc2)nnc1SCc1nc2ccccc2c(=O)[nH]1 | 1 | 5 | 2 | -5 | -2 | 99 | . | .
Cc1sc(NC(=O)C2=COCCO2)nc1-c1ccc(Br)cc1 | . | . | 99* | . | . | . | 94* | 34*
CCOc1ccc(CN(CC)C(=O)c2ccc3c(c2)[nH]c(=O)c(=O)n3CC)cc1OC | . | . | 0 | . | . | . | . | .
CCOc1ccccc1NC(=O)Nc1ccc2c(c1)OCO2 | . | . | 103* | . | . | . | 115* | 97*
CCc1c(C)nc2cc(-c3ccc(Cl)cc3)[nH]n2c1=O | . | . | 113* | . | . | . | 95* | 22*
Cc1cc(C)c(C#N)c(OCC(=O)c2ccc(Br)cc2)n1 | 4 | 9 | 101* | 2 | -7 | 108 | 106* | 20*
Cc1ccc(NC(=O)c2cccc(C(F)(F)F)c2)cc1NC(=O)c1[nH]cnc1C(N)=O | . | . | 119* | . | . | . | 114* | 57*
Cc1nc2nc(-c3cccnc3)nn2c(C)c1Cl | 0 | 10 | 98* | 5 | 4 | 92 | 112* | 29*
Cc1cc(N/C=C/C(=O)c2ccccc2)ccc1Br | . | . | 94* | . | . | . | 108* | 11*
CC1(NC(=O)CCc2nc3sc4c(c3c(=O)[nH]2)CCCC4)CCS(=O)(=O)C1 (stereo unspecified) | . | . | 4 | . | . | . | . | .
Cc1csc(NC(=O)c2cccn2C)n1 | 1 | 16 | 3 | 7 | -9 | 98 | . | .
COc1ccc(S(=O)Cc2ccc(C(=O)NCc3cccc(OC)c3)o2)cc1 (stereo unspecified) | . | . | -1 | . | . | . | . | .
FC(F)(F)c1ccc(NC(=S)NCc2ccccc2)cc1 | 11 | 4 | 4 | -7 | -4 | 97 | . | .
O=[N+]([O-])c1cnc(Nc2ccc(Cl)cn2)c([N+](=O)[O-])c1 | . | . | 139* | . | . | . | 80* | .
CCCCn1c(N)c(N(CCOC)C(=O)c2ccc(COc3ccccc3)o2)c(=O)[nH]c1=O | . | . | -1 | . | . | . | . | .
O=C(O)c1cc([N+](=O)[O-])ccc1NCc1ccccc1 | 0 | 9 | 1 | 0 | . | 101 | . | .
COCCCNC(=O)C(C#N)c1nc2ccccc2nc1N1CCN(Cc2ccccc2)CC1 (stereo unspecified) | -8 | 6 | . | 0 | -2 | 102 | . | .
C=C(C)c1cccc(C(C)(C)NC(=O)Nc2ccc(OC)cc2)c1 | -9 | 7 | 2 | 1 | 1 | 102 | . | .
O=C(Nc1nc(-c2ccccc2)cs1)c1cccs1 | -5 | 2 | 4 | -6 | -9 | 93 | . | .
O=C(c1nc2ccccn2c1CN1CCCC(OCc2ccccc2)C1)N1CCCC1 (stereo unspecified) | -16 | 7 | -1 | -6 | -4 | 100 | . | .
Cc1[nH]n(C(N)=S)c(=O)c1N=Nc1ccc(Br)cc1 | . | . | 108* | . | . | . | 135* | 40*
O=C(Nc1ccc(Br)cc1F)c1cccnc1 | 0 | 18 | 126* | 7 | -18 | 87 | 60* | 26*
O=C1c2cccc3cccc(c23)C(=O)N1CCN1CCN(C(=S)Nc2ccccc2)CC1 | 3 | 14 | 98* | 10 | 0 | 86 | 101* | 98*
COC(=O)c1ccc(NC(=O)c2c(Br)cnn2C)cc1 | . | . | 2 | . | . | . | . | .

From PubChem
